Source: PubChem BioAssay
This excerpt belongs to a sample that is enriched for hits.
PolyA inhibitor: yeast polyadenylation inhibition; activity score, % at 12 µM; S. cerevisiae SKY197-pL101 polyadenylation reporter, beta-gal luminescence; efflux-impaired pdr1/pdr3 knockout yeast; score 100 = 6 SD above DMSO; AID 1875; 0.02% of 300,000 active;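 active = lowest replicate activity score at least 50, where 100 means six control SD above control mean; inconclusive = lowest score under 50 but half or more replicates reach 50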;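 note: yeast exposed to compound for 9 h at 30 °C; higher score means more reporter readthrough which indicates perturbed polyadenylation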
Calb FLC: affects C. albicans growth with fluconazole. growth inhibition, % (concentration not given with the values). 0.57% of 300,000 active. C. albicans CaCi-2 (fluconazole-resistant clinical isolate) + fluconazole, Alamar Blue growth, 48 h;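 active = growth inhibition above about 58% in most replicates, limit read from the data, passing the limit was not always enough; inconclusive = exactly half the replicates above a set limit; inactive = most replicates below a set limit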;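 note: all wells also contain fluconazole at 8 µg/ml as a sub-toxic cotreatment; 0% = median of DMSO wells and 100% = median of geldanamycin control wells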
T cruzi inh: T. cruzi replication inhibition; T. cruzi beta-gal in NIH3T3, luminescence, 90 h; AID 1885; 1.4% of 300,000 active; inhibition, % (concentration not given with the values);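 active = mean inhibition across valid replicates above about 55%, limit read from the data; inconclusive = mean below that limit but half or more replicates reach it; inactive = mean below it, under half of replicates reach it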;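 note: signal also drops with host cell toxicity which is not excluded here; 0% = plate median of DMSO wells and 100% = zero luminescence signal; higher percent means less beta-gal luminescence so fewer parasites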
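assay system = mouse NIH/3T3 fibroblasts infected with β-gal-expressing T. cruzi Tulahuen C4 | input = 5,000 NIH/3T3 host cells per well | buffer or medium = DMEM plus 2% FBS | timing = 3 h host attachment, then at least 90 h co-culture | measured by = GalScreen luminescence, 60 min | evaluation = luminescence reflecting intracellular parasite burden, expressed as percent inhibition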
NALP3 yeast inh: blocks the NALP3 inflammasome reconstituted in yeast. Yeast reconstituted NLRP3/ASC/caspase-1, beta-gal luminescence, 24 h. inhibition, % at 10 µM. 0.39% of 330,000 active;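 active = inhibition of 50% or more; inactive = inhibition below 50%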;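 note: plate controls were induced DMSO wells for no effect and uninduced yeast grown without galactose for full effect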
L major viab: reduces viability of Leishmania major promastigotes; resazurin fluorescence viability; inhibition, % at 10 µM; 9% of 200,000 active; AID 1063; in the data active = inhibition above about 50%;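 note: promastigotes grown with compound for 44 hours at 28 °C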
NALP1 inh: NALP1 inhibition | S. cerevisiae NALP1/ASC/caspase-1 growth, X-gal OD620, 72 h | inhibition, % at 10 µM | 0.61% of 280,000 active | AID 2071; in the data active = inhibition mostly above about 24%, no sharp cut-off; inactive = mostly below about 32%
* marks the source's active call; other numbers are inactive results; ? = inconclusive; / = no result shown.

SMILES | PolyA inhibitor | Calb FLC | T cruzi inh | NALP3 yeast inh | L major viab | NALP1 inh
C=CCn1c(O)c(N=NC(=S)Nc2cccc(OC)c2)c2ccccc21 | -42.9 | 45.5 | 59.3* | 18.0 | 97.7* | 24.3
Cc1cc(N2C3CCC2CC(O)(c2ccc(F)cc2)C3)nc(-c2ccccc2)n1 (configuration not stated) | 6.1 | 26.2 | 49.7 | 7.5 | 58.1* | 19.2
O=C(CN1CCN(c2ccc(O)cc2)CC1)Nc1cc([N+](=O)[O-])ccc1Cl | 2.9 | -2.3 | 14.1 | -5.2 | 18.7 | 16.1
CCOc1ccc(NS(=O)(=O)c2cc(C(=O)N3CCN(c4ccccc4O)CC3)ccc2Cl)cc1 | / | / | / | 17.6 | / | /
CC(C)c1cc(C(=O)N2CCCC(N3CCN(c4ccccc4F)CC3)C2)nc(N)n1 (configuration not stated) | -7.7 | -7.1 | 10.4 | -9.3 | / | -11.6
COc1cccc2c1C(=O)C=C(C)C2=O | -27.1 | -38.5 | -14.6 | 13.0 | 99.3* | 96.1*
O=S(=O)(c1cccc2nsnc12)N1CCN(C/C=C\c2ccccc2)CC1 | -28.5 | 1.6 | 18.0 | -21.2 | 94.3* | 8.8
CCc1nnc(SCC(=O)Nc2ccc3ccccc3c2)n1N | / | / | / | -4.9 | / | /
O=C(CCCn1cnc([N+](=O)[O-])n1)Nc1cc(Cl)ccc1O | 7.9 | 3.7 | 30.7 | 11.5 | 71.6* | -19.8
CCN(CC)CCOC(=O)C1(c2ccccc2)CCOCC1 | -2.1 | 3.9 | 2.4 | 26.0 | 73.0* | 12.9
Cc1ccccc1NC(=O)CCC(=O)N/N=C/c1ccc(F)cc1 | -3.8 | 43.8 | 7.4 | 3.4 | -2.8 | -12.5
CC1CCCC(C)N1CCNC(=O)CCn1nc(-c2ccccc2)ccc1=O (configuration not stated) | 18.0 | -4.1 | 6.5 | 2.1 | -1.2 | 9.8
CCOC(=O)C1CCN(Cc2ccc(Cl)c(Cl)c2)CC1 | 4.2 | -6.4 | -2.8 | 8.6 | 87.6* | 1.7
O=C(CCNS(=O)(=O)c1ccc(Br)s1)Nc1ccc(Cl)cc1 | 0.6 | 35.5 | 58.1* | 10.2 | 81.2* | 23.5
O=C(Cn1c(=O)oc2ccccc21)Nc1ccccc1Cl | -16.3 | -3.0 | -14.3 | 13.0 | / | 16.4
O=S(=O)(c1cccc2nsnc12)N1CCN(C/C=C/c2ccccc2)CC1 | 0.5 | -4.4 | 20.9 | -2.7 | 80.8* | -16.8
CCOc1ccccc1Nc1nnc(SCC(=O)N(C)C2CCS(=O)(=O)C2)s1 (configuration not stated) | / | / | / | 9.2 | / | /
CC(C)C[C@H](NC(=O)Nc1ccccc1F)C(=O)O | 10.0 | 17.8 | -32.2 | 9.8 | 12.1 | -3.9
COc1ccc(OC)c(C(c2nnnn2C2CCCC2)N2CCN(c3ccccc3F)CC2)c1 (configuration not stated) | 4.5 | 8.0 | 8.7 | 1.2 | 99.3* | -5.4
CCOc1cc(C)c(Cl)cc1S(=O)(=O)n1ccnc1 | 11.8 | 7.2 | 71.6* | 7.8 | 91.6* | 0.1
Cc1cc(C)c2nc(NNC(=O)c3ccc(S(=O)(=O)N4CCCCC4)cc3)sc2c1 | -0.5 | 3.6 | 49.9 | 7.7 | 89.1* | 25.0
CCOc1ccc2c(c1)C(c1cccs1)=NNC(c1cccnc1)=N2 | -7.2 | 34.9 | -7.6 | 9.1 | 9.1 | 29.9*
CCC(C)(C)n1nnnc1C(c1ccc(O)cc1)N1CCc2ccccc2C1 (configuration not stated) | -1.2 | -2.8 | -4.9 | 11.3 | 0.9 | 11.7
CCOC(=O)C1CCCN(C/C=C/c2ccccc2[N+](=O)[O-])C1 (configuration not stated) | -0.7 | -21.6 | 26.8 | 15.0 | 84.9* | 10.0
CC(=O)Oc1c(C(=O)c2nnc(C)o2)c(=O)n(C)c2ccccc12 | -6.8 | -1.9 | -9.0 | 1.2 | 3.4 | 21.0
SMILES | PolyA inhibitor | Calb FLC | T cruzi inh | NALP3 yeast inh | L major viab | NALP1 inh
O=[N+]([O-])c1ccc(Nc2ccccn2)c([N+](=O)[O-])c1 | -6.1 | 2.8 | -0.9 | 30.1 | 2.4 | 25.8*
O=C(O)c1ccc(NC(=O)c2cccc(NC(=O)c3cccs3)c2)cc1 | -7.1 | 8.1 | 6.6 | 13.9 | / | 35.5*
O=C(CN(c1ccccc1)S(=O)(=O)c1ccc(F)cc1)NC1CCCCCC1 | -17.9 | -0.1 | 6.3 | 18.1 | / | 21.1
O=C1CN(C(=O)c2ccc(Br)o2)C(c2ccc(F)cc2)c2cc(F)ccc2N1 (configuration not stated) | 19.8 | -11.7 | 8.4 | 0.6 | 95.2* | 15.7
COc1cc(-c2nc3ccccn3c2/N=C/c2cccc(F)c2)ccc1O | 6.6 | 28.7 | -9.3 | 18.3 | 22.4 | 1.5
CCCC1=[N+](CC(=O)c2ccc(C)cc2)CCn2cccc21 | -12.9 | 3.8 | 22.1 | 19.0 | 13.5 | 2.4
COc1ccc(OC)c(NC(=O)CN(C)CC(=O)Nc2ccccc2Br)c1 | -8.4 | 19.4 | 9.8 | 11.3 | -2.1 | -1.6
BrC(=C\c1ccccc1)/C=N/N1CCN(Cc2ccccc2)CC1 | -11.6 | -11.1 | 9.6 | 19.2 | 53.4* | /
CC(=O)NCCNC(=O)c1ccc(-n2c(C)ccc2C)cc1 | 0.3 | -23.4 | -13.3 | -8.1 | 2.2 | 13.2
CCc1ccccc1OCC(=O)Nc1cc(S(=O)(=O)N(CC)CC)ccc1N1CCOCC1 | / | / | / | 10.3 | / | /
CCSc1nc2sc3c(c2c(=O)n1-c1ccccc1)CCN(C(C)C)C3 | 3.4 | 0.8 | 20.3 | 40.4 | / | 18.2
Cn1c(CC(=O)NCCO)c(Sc2ccccc2)c2ccccc21 | -3.1 | -7.5 | -5.9 | 19.1 | -0.8 | 9.3
O=C(Nc1nc(-c2ccccn2)cs1)c1ccco1 | -11.5 | 16.9 | 38.3 | -3.9 | 99.7* | 9.0
COC(=O)c1ccc(CN2CCC(CO)(Cc3ccccc3Cl)CC2)cc1 | -57.5 | -24.7 | 8.6 | 11.4 | 97.5* | -9.0
O=C(O)CCN1C(=O)C2C3C=CC(C2C1=O)C1C(=O)N(CCC(=O)O)C(=O)C31 (configuration not stated) | 2.3 | 4.5 | 3.4 | -7.7 | / | -6.0
CC(=NNC(=O)CSc1nc2ccccc2o1)c1ccco1 | / | / | / | 10.9 | / | /
CCN(c1ccccc1)S(=O)(=O)c1ccc(Cl)c(C(=O)NCCc2ccc(OC)cc2)c1 | 7.4 | 19.8 | 1.5 | 7.9 | 88.8* | 28.7
Cn1ncc(Cl)c1C(=O)NNC(=O)Nc1cccc2ccccc12 | / | 109.6* | / | 22.4 | / | 7.4
CC(Sc1nnc2n1CCCCC2)C(=O)Nc1cccc(S(=O)(=O)N2CCOCC2)c1 (configuration not stated) | / | / | / | 7.9 | / | /
Cc1[nH]nc2c1C(C1CC=CCC1)C(C#N)=C(N)O2 (configuration not stated) | / | / | / | 16.5 | 100.0* | -6.2
COc1ccc(-c2nn(-c3ccccc3)cc2C(=O)N/N=C/c2ccc([N+](=O)[O-])o2)cc1 | -6.5 | 8.0 | 90.2* | 11.0 | 64.8* | 17.3
COCCCNC(=O)c1ccc2c3c(onc13)-c1ccccc1C2=O | 12.6 | -13.6 | 16.3 | 37.9 | / | 5.7
O=c1[nH]c(N/N=C/c2cc3c(cc2[N+](=O)[O-])OCO3)nc2ccccc12 | 9.1 | 4.8 | 0.4 | -4.7 | / | 1.4
